Calls of active or inactive are those of the source. The calls are words filed in the database; no cut-off is given here.

A short description of data set [1]: Cell cycle arrest against human Hs578T cells assessed as decrease in cells at G2/M phase at 0.5 ug/ml after 24 to 48 hrs by propidium iodide staining based flow cytometry. The conditions noted are these: Hs-578T. Type of data set: functional. The essentials: (§1)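 Log-phase Hs578T cells exposed 24 and 48 h to 0.5 μg/ml. Adherent plus floating cells fixed in cold 70% ethanol, kept overnight at -20°C, washed into PBS-T (132 mM NaCl, 4 mM KCl, 1.2 mM NaH2PO4, 0.1% Tween). Treated with 20 μg/ml RNase for 45 min at 37°C, then propidium iodide for 30 min at 37°C. Phase percentages read by flow cytometry. Mean ± SEM, 5 experiments.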
(In general: In flow cytometry, cells or beads pass a laser one at a time.)

Data set [2] relates to MCF7. Nature of the data set: Cytotoxicity against human MCF7 cells at 0.125 to 2 ug/ml after 1 to 5 days by sulforhodamine B assay in presence of taxol. Type of data set: functional, cell-based. (In SRB staining, fixed cells bind dye roughly in proportion to their protein.)
Data set [3] deals with MDA-MB-231. Nature of the data set: Cytotoxicity against human MDA-MB-231 cells at 0.125 to 2 ug/ml after 1 to 5 days by sulforhodamine B assay in presence of taxol. Type of data set: functional, cell-based.
Data set [4] is described as follows: Cell cycle arrest against human Hs578T cells assessed as increase in cells at G0/G1 phase at 0.5 ug/ml after 24 to 48 hrs by propidium iodide staining based flow cytometry. Type of data set: functional. As to conditions: Hs-578T. The essentials: as §1
Data set [5] has as its system Hs-578T. The experiment in a line: Cytotoxicity against human Hs578T cells at 0.125 to 2 ug/ml incubated for 6 hrs folowed by drug wash out and fresh medium addition and measured 5 days after wash out. Type of data set: functional, cell-based.
Data set [6] has as its system BJ. The experiment in a line: Cytotoxicity against human BJ cells at 0.125 to 2 ug/ml after 1 to 5 days by sulforhodamine B assay. Type of data set: cell-based. In outline:
(§2)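 Non-tumor cells seeded at 2×10^4 cells/ml and treated 24 h after seeding, in high-glucose DMEM with pyruvate, 10% FBS and penicillin-streptomycin, 37°C, 5% CO2. Compound exposure 0.125–2 μg/ml for 1, 3 and 5 days, with vehicle controls. Cells fixed and stained with sulforhodamine B for total cell mass. Data given as % of untreated control at each time point; five independent experiments.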

Data set [7] has as its system Hs-578T. Nature of the data set: Cytotoxicity against human Hs578T cells at 0.125 to 2 ug/ml after 1 to 5 days by sulforhodamine B assay in presence of taxol. Type of data set: functional, cell-based.
The nature of data set [8]: Cytotoxicity against human MCF12A cells at 0.125 to 2 ug/ml after 1 to 5 days by sulforhodamine B assay. Type of data set: cell-based. The conditions noted are these: mcf-12a. The essentials: as §2
Data set [9] in a line: Cell cycle arrest against human Hs578T cells assessed as decrease in cells at S phase at 0.5 ug/ml after 24 to 48 hrs by propidium iodide staining based flow cytometry. Type of data set: functional. As to conditions: Hs-578T. In outline: as §1
In data set [10] the test system is MCF7. The experiment in a line: Cytotoxicity against human MCF7 cells at 0.125 to 2 ug/ml after 1 to 5 days by sulforhodamine B assay. Type of data set: functional, cell-based. In outline:
(§3)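 Sulforhodamine B growth assay in high-glucose DMEM with 10% FBS. Cancer cells seeded at 1×10^4 cells/ml; compound (0.125–2 μg/ml) added 24 h after seeding and left for 1, 3 or 5 days. Cells fixed, total mass stained. Expressed as % of untreated cells at the same time point. Mean ± SEM, five independent experiments.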

Data set [11] concerns MDA-MB-231. The experiment in a line: Cytotoxicity against human MDA-MB-231 cells at 0.125 to 2 ug/ml after 1 to 5 days by sulforhodamine B assay. Type of data set: functional, cell-based. In outline:
as §3

Data set [12] deals with Hs-578T. Nature of the data set: Cytotoxicity against human Hs578T cells at 0.125 to 2 ug/ml after 1 to 5 days by sulforhodamine B assay. Type of data set: functional, cell-based. In outline:
as §3

In the case of `C=C(C)[C@@H]1CC[C@]2(COC(=O)C(C)[n+]3ccc(N(C)C)cc3)CC[C@]3(C)[C@H](CC[C@@H]4[C@@]5(C)CC[C@H](OC(=O)C(C)[n+]6ccc(N(C)C)cc6)C(C)(C)[C@@H]5CC[C@]43C)[C@@H]12.[Cl-].[Cl-]` (some centres not stated), the inhibition result in [1], in [2], in data set [3], in data set [5], in [7] and in data set [9] was “Active” throughout. Further, in [4], the outcome was Active. Moreover, the Activity result in data set [6] and in data set [8] was “Toxic” each time.

Turning to `C=C(C)[C@@H]1CC[C@]2(COC(=O)C[n+]3ccc(C)cc3C)CC[C@]3(C)[C@H](CC[C@@H]4[C@@]5(C)CC[C@H](OC(=O)C[n+]6ccc(C)cc6C)C(C)(C)[C@@H]5CC[C@]43C)[C@@H]12.[Cl-].[Cl-]`, the “G0/G1 cell cycle arrest” value in [4] is “Active”. Besides, the inhibition result in [5] and in data set [9] was “Active” in each case. Besides, the Activity result in [6] and in data set [8] was “Toxic” in each case.

Consider `C=C(C)[C@@H]1CC[C@]2(COC(=O)CCC[n+]3ccc(N(C)C)cc3)CC[C@]3(C)[C@H](CC[C@@H]4[C@@]5(C)CC[C@H](OC(=O)CCC[n+]6ccc(N(C)C)cc6)C(C)(C)[C@@H]5CC[C@]43C)[C@@H]12.[Br-].[Br-]`, for which the inhibition result in data set [10], in data set [11], in data set [5], in data set [12] and in data set [9] was “Active” in each case. Also, in [4], the result was Active. Further, the Activity entry in [6] and in data set [8] was “Toxic” each time.
